We go through five molecules from article PMC4066402 (Genes & Development, 2014).

Positions count from the first letter of the chain named.

In one assay the target is T1, Pce1 G276R (Schizosaccharomyces pombe, UniProt P40997, G276R).
T1 sequence (P40997 1-402 G276R): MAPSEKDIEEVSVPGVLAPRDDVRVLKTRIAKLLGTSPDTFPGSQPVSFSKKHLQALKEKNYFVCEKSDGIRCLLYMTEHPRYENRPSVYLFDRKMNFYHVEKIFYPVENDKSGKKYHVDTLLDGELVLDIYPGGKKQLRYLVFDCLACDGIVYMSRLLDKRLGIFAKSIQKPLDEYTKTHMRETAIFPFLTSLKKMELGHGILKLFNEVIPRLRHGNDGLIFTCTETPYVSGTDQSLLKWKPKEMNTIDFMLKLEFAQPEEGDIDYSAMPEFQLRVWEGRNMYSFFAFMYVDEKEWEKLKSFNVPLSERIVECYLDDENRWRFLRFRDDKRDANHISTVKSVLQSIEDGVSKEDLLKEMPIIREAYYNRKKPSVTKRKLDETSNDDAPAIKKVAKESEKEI
Briefly: Fluorescence polarization binding of Spt5 CTD-. Also noted: species or system S. pombe. In outline:
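Tag-free Pce1–GMP (His6Smt3 fusion made in E. coli, Ulp1-cleaved, gel-filtered, then guanylylated with 1 mM GTP/5 mM MgCl2 for 30 min on ice) was titrated against BODIPY-FL-N(Cys)-Spt5-(801–898) in 20 mM Tris-HCl, 4 mM DTT. Incubation was 15 min on ice. Read-out was polarization at ex 485/em 538 nm. Kd came from single-site fits, using a receptor-depletion model where half-saturation approached the ligand concentration.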
(Polarisation of emitted light reports the rotation of a fluorescent probe.)

Assay [1] relates to Pce1. Conditions: His tag affinity chromatography assay; ref Pei and Shuman 2002; cited from earlier work.
The target in assay [2] is T2, Pce1 (Schizosaccharomyces pombe, UniProt P40997).
T2 sequence (P40997 1-402): T1 sequence (P40997 1-402 G276R) with R276G
Briefly: Competition between labeled and unlabeled Spt5 CTD-. Type of assay: binding, S. pombe. Conditions: 1 μM Pce1 preincubated with untagged Spt5 CTD-(801–898) 15 min on ice, then 0.3 μM BODIPY-FL-Spt5 CTD-(801–898); pH 8.0; three independent experiments ± SEM.

The target of assay [3] is T3, BODIPY-FL-N(Cys)-Spt5-(801–898) (S. pombe) (UniProt O13936).
T3 sequence (O13936 801-898, looked up): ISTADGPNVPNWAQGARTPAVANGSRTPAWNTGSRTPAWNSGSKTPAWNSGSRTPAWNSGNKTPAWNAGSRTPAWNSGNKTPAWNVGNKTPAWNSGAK
The assay is described as follows: fluorescence polarisation.

B1: BODIPY-FL-Spt5 CTD-(801–898): N(Cys)-Spt5-(801–898) labeled with BODIPY-FL at the N terminus via maleimide chemistry (protein, UniProt O13936 801-898, looked up, fragment)
chain: T3 sequence (O13936 801-898, looked up)
modifications: N-terminal Cys, BODIPY-FL label
By Kd is commonly meant the constant that tells how readily two partners part at equilibrium. Lower therefore signals tighter binding. B1: the “decrement in binding affinity” value in the assay with Pce1 G276R (Pce1-G276R vs wild-type Pce1) was 24 fold. Besides, the affinity with Pce1 G276R (Pce1 G276R, 300 nM labeled ligand, pH 8.0, 50 mM NaCl, read at 23°C, triplicate), expressed as Kd, was 28.8 ± 4.3 µM.

B2: Spt5 CTD composed of 10 nonamer repeats: Spt5 CTD composed of 10 nonamer repeats (protein, UniProt O13936 801-898, looked up, fragment)
chain: T3 sequence (O13936 801-898, looked up)
As for B2, the “Pce1 binding to Spt5 CTD, dependence on number of nonamer repeats” value with Pce1 [1] is “bound well”.

B3: Spt5-(801–898): purified recombinant Spt5-(801–898), composed of 10 nonamer repeats (protein, UniProt O13936 801-898, looked up, fragment)
chain: T3 sequence (O13936 801-898, looked up)
The term Ki denotes the equilibrium dissociation constant of an inhibitor or competing ligand from its target. The molecule B3 yielded a Ki in the assay with Pce1 [2] of 0.61 ± 0.2 µM.

B4: Schizosaccharomyces pombe RNA guanylyltransferase (GTase) Pce1, wild type, as the covalent Pce1–GMP intermediate (enzyme)
chain: SMAPSEKDIEEVSVPGVLAPRDDVRVLKTRIAKLLGTSPDTFPGSQPVSFSKKHLQALKEKNYFVCEKSDGIRCLLYMTEHPRYENRPSVYLFDRKMNFYHVEKIFYPVENDKSGKKYHVDTLLDGELVLDIYPGGKKQLRYLVFDCLACDGIVYMSRLLDKRLGIFAKSIQKPLDEYTKTHMRETAIFPFLTSLKKMELGHGILKLFNEVIPRLRHGNDGLIFTCTETPYVSGTDQSLLKWKPKEMNTIDFMLKLEFAQPEEGDIDYSAMPEFQLGVWEGRNMYSFFAFMYVDEKEWEKLKSFNVPLSERIVECYLDDENRWRFLRFRDDKRDANHISTVKSVLQSIEDGVSKEDLLKEMPIIREAYYNRKKPSVTKRKLDETSNDDAPAIKKVAKESEKEI
modifications: Lys67 covalently guanylylated (lysyl-Nζ-GMP)
As for B4, in assay [3], the Kd turned out to be 1.19 µM.

B5: Pce1-G276R (enzyme)
chain: B4 chain with G277R
modifications: guanylylated in vitro (Pce1–GMP)
Turning to B5, in assay [3], the dissociation constant Kd worked out at 28.8 µM.
